According to article PMC5689172 (Biochemistry and Biophysics Reports, 2016):
In brackets after ≈: the same amount, converted by molar mass. Read-outs that look alike come from different tables or passages of the source.

How the values were obtained:
S. dysenteriae = assay: Antimicrobial activity, agar dilution method; type: cell-based; conditions: Shigella dysenteriae
How it was run: (§1)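 Test compound in DMSO, mixed with Mueller–Hinton broth, two-fold serially diluted, and incorporated into MH agar at final 0.25–256 μg/mL. Agar with 0.5% DMSO served as reagent control. Organisms were grown overnight in MH broth at 37 °C, diluted in normal saline to 0.5 McFarland (1.5×10⁸ CFU/mL), and inoculated onto plates. Plates were incubated at 37 °C for 24–48 h, then MIC was recorded.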

P. shigelloides = assay: Antimicrobial activity, agar dilution method; type: cell-based; conditions: Plesiomonas shigelloides
[1] = test system: K. pneumoniae ATCC 700603; assay: Antimicrobial activity, agar dilution method; type: cell-based; conditions: Klebsiella pneumoniae, ATCC700603
How it was run: as §1

L. monocytogenes = assay: Antimicrobial activity, agar dilution method; type: cell-based; conditions: Listeria monocytogenes
How it was run: as §1

[2] = test system: S. Choleraesuis ATCC 10708; assay: Antimicrobial activity, agar dilution method; type: cell-based; conditions: Salmonella enterica, ATCC10708|CHOLERAESUIS
How it was run: as §1

S. Enteritidis = assay: Antimicrobial activity, agar dilution method; type: cell-based; conditions: Salmonella enterica
How it was run: as §1

[3] = test system: S. Typhimurium ATCC 13311; assay: Antimicrobial activity, agar dilution method; type: cell-based; conditions: Salmonella enterica, ATCC13311|TYPHIMURIUM
How it was run: as §1

S. aureus ATCC 25923 = assay: Antimicrobial activity, agar dilution method; type: cell-based; conditions: Staphylococcus aureus, ATCC25923
How it was run: as §1

[4] = test system: S. putrefaciens ATCC 8071; assay: Antimicrobial activity, agar dilution method; type: cell-based; conditions: Shewanella putrefaciens, ATCC8071
How it was run: as §1

[5] = test system: C. diphtheriae NCTC 10356; assay: Antimicrobial activity, agar dilution method; type: cell-based; conditions: Corynebacterium diphtheriae, NCTC10356
How it was run: as §1

E. coli ATCC 25922 = assay: Antimicrobial activity, agar dilution method; type: cell-based; conditions: Escherichia coli, ATCC25922
How it was run: as §1

[6] = test system: A. xylosoxidans ATCC 27061; assay: Antimicrobial activity, agar dilution method; type: cell-based; conditions: Achromobacter xylosoxidans, ATCC27061
How it was run: as §1

P. aeruginosa ATCC 27853 = assay: Antimicrobial activity, agar dilution method; type: cell-based, Pseudomonas aeruginosa
How it was run: as §1

P. stutzeri ATCC 17587 = assay: Antimicrobial activity, agar dilution method; type: cell-based, Pseudomonas stutzeri; conditions: Stutzerimonas stutzeri, ATCC17587
How it was run: as §1

[7] = Antioxidant activity, DPPH radical scavenging assay; type: biochemical; conditions: read-out: RSA IC50, 30 min, 517 nm
How it was run: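 Sample solution (test compound, 1 mg/mL in DMSO) was mixed with 0.1 mM DPPH in methanol and kept 30 min in the dark. Absorbance was read at 517 nm. Radical scavenging activity (%) = [1 − Abs(sample)/Abs(control)] × 100. α-Tocopherol was the positive control.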

A. hydrophila = assay: Antimicrobial activity, agar dilution method; type: cell-based; conditions: Aeromonas hydrophila
How it was run: as §1

diploid fungi and yeast = assay: Antimicrobial activity, agar dilution method, summarised over the group; type: cell-based, Candida albicans; conditions: Saccharomyces cerevisiae, ATCC2601|ATCC90028
How it was run: as §1

[8] = test system: S. epidermidis ATCC 12228; assay: Antimicrobial activity, agar dilution method; type: cell-based; conditions: Staphylococcus epidermidis, ATCC12228
How it was run: as §1

E. faecalis ATCC 33186 = assay: Antimicrobial activity, agar dilution method; type: cell-based; conditions: Enterococcus faecalis, ATCC33186
How it was run: as §1

Gram-negative bacteria = assay: Antimicrobial activity, agar dilution method, summarised over the group; type: cell-based
How it was run: as §1

B. cereus = assay: Antimicrobial activity, agar dilution method; type: cell-based; conditions: Bacillus cereus
How it was run: as §1

S. marcescens ATCC 8100 = assay: Antimicrobial activity, agar dilution method; type: cell-based; conditions: Serratia marcescens, ATCC8100
How it was run: as §1

M. luteus ATCC 10240 = assay: Antimicrobial activity, agar dilution method; type: cell-based; conditions: Micrococcus luteus, ATCC10240
How it was run: as §1

M. morganii = assay: Antimicrobial activity, agar dilution method; type: cell-based; conditions: Morganella morganii
How it was run: as §1

S. cerevisiae ATCC 2601 = assay: Antimicrobial activity, agar dilution method; type: cell-based; conditions: Saccharomyces cerevisiae, ATCC2601
How it was run: as §1

C. freundii = assay: Antimicrobial activity, agar dilution method; type: cell-based; conditions: Citrobacter freundii
How it was run: as §1

S. aureus ATCC 29213 = assay: Antimicrobial activity, agar dilution method; type: cell-based; conditions: Staphylococcus aureus, ATCC29213
How it was run: as §1

Cytotoxicity, MTT assay = type: cell-based; conditions: human, MRC-5 cells (normal embryonic lung cell line)
C. albicans ATCC 90028 = assay: Antimicrobial activity, agar dilution method; type: cell-based; conditions: Candida albicans, ATCC90028
How it was run: as §1

E. faecalis ATCC 29212 = assay: Antimicrobial activity, agar dilution method; type: cell-based; conditions: Enterococcus faecalis, ATCC29212
How it was run: as §1

B. subtilis ATCC 6633 = assay: Antimicrobial activity, agar dilution method; type: cell-based; conditions: Bacillus subtilis, ATCC6633
How it was run: as §1

[9] = read-out: SOD (superoxide dismutase) activity IC50; cited from earlier work
[10] = test system: twenty-seven strains of microorganisms; type: cell-based; conditions: Saccharomyces cerevisiae
How it was run: as §1

Gram-positive bacteria = assay: Antimicrobial activity, agar dilution method, summarised over the group; type: cell-based
How it was run: as §1

MRC-5 cell line = conditions: read-out: Cytotoxicity IC50; MRC-5 cells, MTT; cited from earlier work
[11] = Pseudomonas aeruginosa, ATCC27853

SMILES | MIC (S. dysenteriae) | MIC [1] | MIC (L. monocytogenes) | MIC [2] | MIC (S. Enteritidis) | MIC [3] | MIC (S. aureus ATCC 25923) | MIC [4] | MIC [5] | MIC (E. coli ATCC 25922) | MIC [6] | MIC (P. aeruginosa ATCC 27853; [11]) | MIC (P. stutzeri ATCC 17587) | IC50 [7] | MIC (A. hydrophila) | MIC [8] | MIC (E. faecalis ATCC 33186) | MIC (B. cereus) | MIC (S. marcescens ATCC 8100) | MIC (M. luteus ATCC 10240) | also measured
Nc1ccc(O)c2ncccc12 [5-amino-8HQ (8), 5-Amino-8-hydroxyquinoline] | 1100 µM (≈ 176 µg/mL) | 1100 µM (≈ 176 µg/mL) | 275 µM (≈ 44 µg/mL) | 1100 µM (≈ 176 µg/mL) | 1100 µM (≈ 176 µg/mL) | 1100 µM (≈ 176 µg/mL) | 275 µM (≈ 44 µg/mL) | 1100 µM (≈ 176 µg/mL) | 1100 µM (≈ 176 µg/mL) | 1100 µM (≈ 176 µg/mL) | 549 µM (≈ 88 µg/mL) | 1100 µM (≈ 176 µg/mL) | 1100 µM (≈ 176 µg/mL) | 8.71 µM | 275 µM (≈ 44 µg/mL) | 275 µM (≈ 44 µg/mL) | 1100 µM (≈ 176 µg/mL) | 275 µM (≈ 44 µg/mL) | 1100 µM (≈ 176 µg/mL) | 275 µM (≈ 44 µg/mL) | MIC (P. shigelloides; P. shigelloides, agar dilution): 1100 µM (≈ 176 µg/mL); MIC (diploid fungi and yeast): ≥ 645 µM; MIC (Gram-negative bacteria): 1100 µM (≈ 176 µg/mL); MIC (M. morganii): 1100 µM (≈ 176 µg/mL); MIC (S. cerevisiae ATCC 2601): 1100 µM (≈ 176 µg/mL); MIC (C. freundii): 1100 µM (≈ 176 µg/mL); MIC (S. aureus ATCC 29213): 275 µM (≈ 44 µg/mL); IC50 at 48 h (Cytotoxicity, MTT assay): 22.1 ± 1.02 µM; MIC (C. albicans ATCC 90028): 1100 µM (≈ 176 µg/mL); MIC (E. faecalis ATCC 29212): 1100 µM (≈ 176 µg/mL); MIC (B. subtilis ATCC 6633): 275 µM (≈ 44 µg/mL)
Oc1cccc2cccnc12 [8HQ (1), 8-Hydroxyquinoline] | 220 µM (≈ 32 µg/mL) | 882 µM (≈ 128 µg/mL) | 3.44 µM (≈ 0.499 µg/mL) | 882 µM (≈ 128 µg/mL) | 882 µM (≈ 128 µg/mL) | 220 µM (≈ 32 µg/mL) | 6.89 µM (≈ 1 µg/mL) | 220 µM (≈ 32 µg/mL) | 13.8 µM (≈ 2 µg/mL) | 220 µM (≈ 32 µg/mL) | 55.1 µM (≈ 8 µg/mL) | > 1760 µM | 220 µM (≈ 32 µg/mL) | 615 µM | 110 µM (≈ 16 µg/mL) | 6.89 µM (≈ 1 µg/mL) | 13.8 µM (≈ 2 µg/mL) | 13.8 µM (≈ 2 µg/mL) | 220 µM (≈ 32 µg/mL) | 13.8 µM (≈ 2 µg/mL) | MIC (P. shigelloides): 13.8 µM (≈ 2 µg/mL); IC50 [9]: 91.8 µM; MIC (P. aeruginosa ATCC 27853; P. aeruginosa ATCC 27853, agar dilution): >1763.57 µM; MIC [10]: 3.44 to 13.8 µM (≈ 0.499 to 2 µg/mL); MIC (Gram-negative bacteria): 110 to 882 µM (≈ 16 to 128 µg/mL); MIC (Gram-negative bacteria; [11]): 13.8 to 882 µM (≈ 2 to 128 µg/mL); MIC (M. morganii): 882 µM (≈ 128 µg/mL); MIC (Gram-positive bacteria): 3.44 to 13.8 µM (≈ 0.499 to 2 µg/mL); MIC (S. cerevisiae ATCC 2601): 13.8 µM (≈ 2 µg/mL); MIC (C. freundii): 220 µM (≈ 32 µg/mL); IC50 (MRC-5 cell line): 6.27 µM; MIC (S. aureus ATCC 29213): 6.89 µM (≈ 1 µg/mL); MIC (C. albicans ATCC 90028): 13.8 µM (≈ 2 µg/mL); MIC (E. faecalis ATCC 29212): 13.8 µM (≈ 2 µg/mL); MIC (B. subtilis ATCC 6633): 6.89 µM (≈ 1 µg/mL)
Oc1c(I)cc(Cl)c2cccnc12 [CQ (6), clioquinol] | 838 µM (≈ 256 µg/mL) | > 838 µM | 26.2 µM (≈ 8 µg/mL) | > 838 µM | 105 µM (≈ 32 µg/mL) | 838 µM (≈ 256 µg/mL) | 26.2 µM (≈ 8 µg/mL) | 26.2 µM (≈ 8 µg/mL) | 26.2 µM (≈ 8 µg/mL) | 26.2 µM (≈ 8 µg/mL) | 26.2 µM (≈ 8 µg/mL) | > 838 µM | 105 µM (≈ 32 µg/mL) | 366 µM | 26.2 µM (≈ 8 µg/mL) | 26.2 µM (≈ 8 µg/mL) | 26.2 µM (≈ 8 µg/mL) | 26.2 µM (≈ 8 µg/mL) | 26.2 µM (≈ 8 µg/mL) | 26.2 µM (≈ 8 µg/mL) | MIC (P. shigelloides; P. shigelloides, agar dilution): 26.2 µM (≈ 8 µg/mL); MIC (M. morganii): 838 µM (≈ 256 µg/mL); MIC (Gram-positive bacteria): 26.2 µM (≈ 8 µg/mL); MIC (S. cerevisiae ATCC 2601): 26.2 µM (≈ 8 µg/mL); MIC (C. freundii): 419 µM (≈ 128 µg/mL); MIC (S. aureus ATCC 29213): 26.2 µM (≈ 8 µg/mL); IC50 at 48 h (Cytotoxicity, MTT assay): 76.17 ± 0.23 µM; MIC (C. albicans ATCC 90028): 26.2 µM (≈ 8 µg/mL); MIC (E. faecalis ATCC 29212): 26.2 µM (≈ 8 µg/mL); MIC (B. subtilis ATCC 6633): 26.2 µM (≈ 8 µg/mL)
Oc1ccc(Cl)c2cccnc12 [Cloxyquin (3), cloxyquin] | 178 µM (≈ 32 µg/mL) | 713 µM (≈ 128 µg/mL) | 5.57 µM (≈ 1 µg/mL) | 713 µM (≈ 128 µg/mL) | 178 µM (≈ 32 µg/mL) | 178 µM (≈ 32 µg/mL) | 89.1 µM (≈ 16 µg/mL) | 178 µM (≈ 32 µg/mL) | 22.3 µM (≈ 4 µg/mL) | 89.1 µM (≈ 16 µg/mL) | 89.1 µM (≈ 16 µg/mL) | > 1430 µM | 178 µM (≈ 32 µg/mL) | 1050 µM | 44.5 µM (≈ 8 µg/mL) | 22.3 µM (≈ 4 µg/mL) | 89.1 µM (≈ 16 µg/mL) | 44.5 µM (≈ 8 µg/mL) | 89.1 µM (≈ 16 µg/mL) | 22.3 µM (≈ 4 µg/mL) | MIC (P. shigelloides; P. shigelloides, agar dilution): 11.1 µM (≈ 2 µg/mL); MIC (M. morganii): 178 µM (≈ 32 µg/mL); MIC (Gram-positive bacteria): 5.57 to 89.1 µM (≈ 1 to 16 µg/mL); MIC (S. cerevisiae ATCC 2601): 89.1 µM (≈ 16 µg/mL); MIC (C. freundii): 178 µM (≈ 32 µg/mL); MIC (S. aureus ATCC 29213): 89.1 µM (≈ 16 µg/mL); IC50 at 48 h (Cytotoxicity, MTT assay): 81.7 ± 0.96 µM; MIC (C. albicans ATCC 90028): 178 µM (≈ 32 µg/mL); MIC (E. faecalis ATCC 29212): 89.1 µM (≈ 16 µg/mL); MIC (B. subtilis ATCC 6633): 22.3 µM (≈ 4 µg/mL)
